We go through three compounds from PMC9060504 (Proceedings of the National Academy of Sciences of the …, 2022).

The target of data set [1] is STIM1 and Orai1 (CRAC channel) (Homo sapiens, UniProt Q96D31). As to the kind of experiment: Whole-cell patch-clamp CRAC current in HEK293 cells expressing STIM1 and Orai1. Type of data set: cell-based.
The nature of data set [2]: Trans:cis isomer ratio by 1H NMR. Type of data set: physicochemical.
The test system of the next data set is SOCE in HEK293 cells. In words: Ca2+ imaging of SOCE in HEK293 cells. The data set is classed as cell-based. The conditions noted are these: 100 μM, 1 mM Ca2+, TG.
For data set [3], the target named is T1, Orai3 (Homo sapiens, UniProt Q9BRQ5). In words: Current recording, HEK293 cells expressing Orai3 alone. The data set is classed as cell-based. The conditions noted are these: 100 μM, with or without 360 nm light.
In data set [4] the target is STIM1 together with Orai2 (Homo sapiens, UniProt Q96SN7). In words: Whole-cell patch-clamp CRAC current in cells coexpressing STIM1 and Orai2. The data set is classed as cell-based. (The patch-clamp technique gives a direct electrical read-out from membranes.)
In data set [5] the test system is O3N–O1C chimeric Orai channel. As to the kind of experiment: Current recording, STIM1 with chimeric O3N–O1C channel. The data set is classed as cell-based. The conditions noted are these: 10 μM. An outline of the steps: (§1)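 Whole-cell currents were recorded from cells expressing the Orai1 mutant or the chimera (the chimera with STIM1). Cells were superfused with extracellular solution containing 10 mM Ca2+, with or without 10 μM test compound or 10 μM La3+. During recording, cells were kept dark or illuminated at the indicated wavelengths. Time courses and I-V plots were collected.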

A further data set concerns InsP3R. In words: Ca2+ imaging of IP3-mediated ER Ca2+ release in STIM DKO cells. Type of data set: cell-based. The conditions noted are these: 100 μM. An outline of the steps: (§2)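 Cells were loaded with 5 μM Cal-590 in Ringer's solution for 60 min, excited at 560 nm, and imaged every 3 or 10 s. Each experiment recorded 10 to 97 cells, and their responses were averaged. The Ca2+ change after activating each transport mechanism with 100 μM test compound present was normalized to the change in DMSO-treated control cells.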

Data set [6] addresses T2, Orai1 (Homo sapiens, UniProt Q96D31). In words: Ca2+ imaging of SOCE, Orai TKO HEK293 cells expressing STIM1 and Orai1. As to conditions: 100 μM, dark. Type of data set: cell-based.
Target sequence in this assay (Q96D31 whole entry): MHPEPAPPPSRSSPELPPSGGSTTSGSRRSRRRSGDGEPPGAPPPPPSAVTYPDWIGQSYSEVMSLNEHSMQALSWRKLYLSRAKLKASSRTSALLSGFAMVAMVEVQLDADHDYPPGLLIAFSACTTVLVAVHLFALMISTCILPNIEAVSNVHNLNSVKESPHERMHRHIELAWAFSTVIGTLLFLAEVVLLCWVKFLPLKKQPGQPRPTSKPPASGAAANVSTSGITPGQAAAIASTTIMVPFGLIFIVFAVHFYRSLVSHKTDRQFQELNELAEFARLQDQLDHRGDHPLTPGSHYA
Target sequence in this assay (Q13586 23-685 partner): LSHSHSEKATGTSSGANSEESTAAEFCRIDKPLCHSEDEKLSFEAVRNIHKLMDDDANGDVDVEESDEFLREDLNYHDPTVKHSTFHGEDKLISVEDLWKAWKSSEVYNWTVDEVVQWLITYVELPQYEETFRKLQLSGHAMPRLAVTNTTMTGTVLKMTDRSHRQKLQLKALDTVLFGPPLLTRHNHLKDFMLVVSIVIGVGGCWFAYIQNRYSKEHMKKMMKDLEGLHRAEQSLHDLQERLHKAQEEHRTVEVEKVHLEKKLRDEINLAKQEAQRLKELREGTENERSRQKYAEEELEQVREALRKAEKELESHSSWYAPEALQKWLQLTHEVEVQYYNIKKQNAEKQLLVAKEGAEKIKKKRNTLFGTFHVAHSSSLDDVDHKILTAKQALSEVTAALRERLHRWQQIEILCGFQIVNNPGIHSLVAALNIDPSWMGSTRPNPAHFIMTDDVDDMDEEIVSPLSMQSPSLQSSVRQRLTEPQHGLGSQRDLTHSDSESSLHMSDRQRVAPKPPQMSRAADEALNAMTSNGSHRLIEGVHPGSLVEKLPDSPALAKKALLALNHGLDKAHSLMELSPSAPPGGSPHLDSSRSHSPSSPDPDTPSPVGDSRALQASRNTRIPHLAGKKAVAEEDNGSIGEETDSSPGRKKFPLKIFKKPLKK
The next data set addresses Orai1 P245L (Homo sapiens, UniProt Q96D31, P245L). As to the kind of experiment: Current recording, constitutively open Orai1 P245L mutant. The data set is classed as cell-based. As to conditions: 10 μM. An outline of the steps: as §1
The next data set addresses NCX1 (Homo sapiens, UniProt P32418). In words: Ca2+ imaging of reverse Na+/Ca2+ exchange in cells overexpressing NCX1. The data set is classed as cell-based. An outline of the steps:
as §2

In the next data set the target is TRPC3 (Homo sapiens, UniProt Q13507). In words: Ca2+ imaging of TRPC3-mediated Ca2+ influx in STIM DKO cells. Type of data set: cell-based. The conditions noted are these: 100 μM. An outline of the steps:
as §2

Data set [7] can be described thus: Photostability under repeated illumination. Type of data set: physicochemical. The conditions noted are these: eight cycles 365/520 nm, 1% DMSO in PBS. A digest of the protocol: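 Test compound at 26 μM in 1% DMSO/PBS was exposed to eight cycles of alternating 5-min 365 nm and 520 nm LED illumination. Absorbance at 329 nm was recorded throughout.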
In data set [8] the test system is NFAT transcription in Jurkat NFAT-P/Luciferase (JNL) cells. As to the kind of experiment: NFAT-dependent luciferase assay in JNL cells. As to conditions: 100 μM. Type of data set: cell-based, human.
Another data set deals with Orai1 V102A (Homo sapiens, UniProt Q96D31, V102A). As to the kind of experiment: Current recording, constitutively open Orai1 V102A mutant. Type of data set: cell-based. The conditions noted are these: 10 μM. An outline of the steps: as §1
Data set [9] relates to O1N–O3C chimeric Orai channel. As to the kind of experiment: Current recording, STIM1 with chimeric O1N–O3C channel. The data set is classed as cell-based. The conditions noted are these: 10 μM. A digest of the protocol:
as §1

Data set [10] relates to EMT6-GFP murine breast cancer cells. As to the kind of experiment: Pulmonary metastatic assay. The data set is classed as in vivo, mouse. An outline of the steps:
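EMT6-GFP cells were treated for 1 h with 1% DMSO or 200 µM test compound, with or without 10 s of 365 nm light (16 mW/cm²) at 0, 30 and 60 min. They were then washed and injected into the tail vein of 8-wk BALB/c mice (5 × 10⁴ cells). After 20 min, lungs were perfused, agarose-inflated and cut into 1–2 mm slices. Slices were cultured 7 d at 37 °C, and GFP⁺ colonies counted (3 slices/mouse, 5 mice/group). GFP⁺ cell percentage was then measured by flow cytometry.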

For data set [11], the target named is T2, Orai1. The data set is classed as cell-based. The conditions noted are these: Orai1 alone, 100 μM, with or without 360 nm light.
Target sequence in this assay (Q96D31 whole entry): as the sequence (Q96D31 whole entry) above
The next data set addresses TRPV1 (Homo sapiens, UniProt Q8NER1). In words: Ca2+ imaging of TRPV1-mediated Ca2+ influx in STIM DKO cells. Type of data set: cell-based. The conditions noted are these: 100 μM. A digest of the protocol:
as §2

In data set [12] the test system is capsaicin-induced nocifensive behavior. As to the kind of experiment: Capsaicin-induced forelimb eye wiping test. The data set is classed as in vivo, mouse. A digest of the protocol:
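Male C57BL/6JOLAHSD mice (3–4 wk, 5–6 per group) were handled for 2 d and habituated to the cage for 10 min. A 10-μL drop went to the right eye: vehicle (0.1% ethanol in SES), 1 μM capsaicin, 100 μM test compound, or capsaicin plus compound. Forelimb wipes were counted for 5 min, starting 5 min after dosing. Where used, 365 nm light (16 mW/cm², 3 cm, 60 s) was given and counting began 5 min later. Light alone was also tested.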

For data set [13], the target named is T1, Orai3. As to the kind of experiment: Ca2+ imaging of SOCE, Orai TKO HEK293 cells expressing STIM1 and Orai3. The data set is classed as cell-based. As to conditions: 100 μM, dark.
The target of data set [14] is T3, STIM1 together with Orai3 (Homo sapiens, UniProt Q9BRQ5). In words: Whole-cell patch-clamp CRAC current in cells coexpressing STIM1 and Orai3. Type of data set: cell-based.
The target of the next data set is TRPC6 (Homo sapiens, UniProt Q9Y210). In words: Ca2+ imaging of TRPC6-mediated Ca2+ influx in STIM DKO cells. The data set is classed as cell-based. The conditions noted are these: 100 μM. A digest of the protocol: as §2
Another data set deals with STIM1 (Homo sapiens, UniProt Q13586). As to the kind of experiment: TIRFM of STIM1 clustering at ER–PM junctions. Type of data set: cell-based. The conditions noted are these: 100 μM, after ER Ca2+ depletion with TG. A digest of the protocol:
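TIRFM used a 100× (N.A. 1.49) objective. STIM1-mCherry cells were held in zero-Ca2+ solution with 400 nM thapsigargin for 10 min, then received 100 μM test compound and were imaged before and 20 min after. Orai1-EGFP/STIM1-mCherry cells were preincubated with 100 μM compound in zero Ca2+ and imaged before and 10 min after adding 400 nM thapsigargin.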

Another data set deals with SOCE in TG neurons. In words: Ca2+ imaging of SOCE in cultured trigeminal ganglion neurons. Type of data set: cell-based, mouse. The conditions noted are these: 100 μM. An outline of the steps: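 Mouse trigeminal ganglion neurons were acutely dissociated, cultured and loaded with Cal-590. They were held for 10 min in Ca2+-free solution with 1 μM thapsigargin, with or without 100 μM test compound. SOCE was then induced by superfusion with 0.5 mM Ca2+, without or with 360 nm illumination. Fluorescence time courses came from n = 71 to 179 cells per group.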

The target of the next data set is Orai2 (Homo sapiens, UniProt Q96SN7). As to the kind of experiment: Ca2+ imaging of SOCE, Orai TKO HEK293 cells expressing STIM1 and Orai2. The data set is classed as cell-based. As to conditions: 100 μM, dark.
Data set [15] concerns the target T3, STIM1 together with Orai3. The conditions noted are these: cited from earlier work.
Setting [16] is: cells treated with 200 μM, no illumination.

Sequence of STIM1 and Orai1 (CRAC channel) (Q96D31 whole entry): as above
Sequence of STIM1 and Orai1 (CRAC channel) (Q13586 23-685 partner): as the sequence (Q13586 23-685 partner) above
Sequence of TRPV1 (Q8NER1 whole entry, species assumed): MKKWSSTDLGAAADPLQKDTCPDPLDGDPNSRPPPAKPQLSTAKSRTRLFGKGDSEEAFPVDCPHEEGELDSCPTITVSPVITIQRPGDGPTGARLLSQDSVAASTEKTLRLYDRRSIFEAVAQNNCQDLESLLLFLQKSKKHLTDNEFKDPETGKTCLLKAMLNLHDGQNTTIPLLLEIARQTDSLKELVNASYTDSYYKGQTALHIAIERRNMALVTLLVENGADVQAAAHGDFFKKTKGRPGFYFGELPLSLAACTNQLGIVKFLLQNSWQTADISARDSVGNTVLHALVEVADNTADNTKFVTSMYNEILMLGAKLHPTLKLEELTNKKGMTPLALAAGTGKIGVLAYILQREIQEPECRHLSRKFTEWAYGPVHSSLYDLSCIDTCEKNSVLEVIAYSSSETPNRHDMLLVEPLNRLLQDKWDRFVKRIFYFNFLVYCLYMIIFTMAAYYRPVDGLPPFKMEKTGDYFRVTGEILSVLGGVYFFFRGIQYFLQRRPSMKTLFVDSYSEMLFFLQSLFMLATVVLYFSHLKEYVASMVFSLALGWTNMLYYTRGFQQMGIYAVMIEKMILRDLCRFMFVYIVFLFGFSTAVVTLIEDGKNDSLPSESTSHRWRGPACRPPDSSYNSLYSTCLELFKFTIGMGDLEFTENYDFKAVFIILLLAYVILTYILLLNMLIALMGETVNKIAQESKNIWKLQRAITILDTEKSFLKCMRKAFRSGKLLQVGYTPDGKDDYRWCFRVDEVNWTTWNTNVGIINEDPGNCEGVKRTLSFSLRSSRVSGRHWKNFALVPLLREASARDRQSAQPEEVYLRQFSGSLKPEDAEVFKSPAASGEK
Sequence of TRPC3 (Q13507 whole entry, species assumed): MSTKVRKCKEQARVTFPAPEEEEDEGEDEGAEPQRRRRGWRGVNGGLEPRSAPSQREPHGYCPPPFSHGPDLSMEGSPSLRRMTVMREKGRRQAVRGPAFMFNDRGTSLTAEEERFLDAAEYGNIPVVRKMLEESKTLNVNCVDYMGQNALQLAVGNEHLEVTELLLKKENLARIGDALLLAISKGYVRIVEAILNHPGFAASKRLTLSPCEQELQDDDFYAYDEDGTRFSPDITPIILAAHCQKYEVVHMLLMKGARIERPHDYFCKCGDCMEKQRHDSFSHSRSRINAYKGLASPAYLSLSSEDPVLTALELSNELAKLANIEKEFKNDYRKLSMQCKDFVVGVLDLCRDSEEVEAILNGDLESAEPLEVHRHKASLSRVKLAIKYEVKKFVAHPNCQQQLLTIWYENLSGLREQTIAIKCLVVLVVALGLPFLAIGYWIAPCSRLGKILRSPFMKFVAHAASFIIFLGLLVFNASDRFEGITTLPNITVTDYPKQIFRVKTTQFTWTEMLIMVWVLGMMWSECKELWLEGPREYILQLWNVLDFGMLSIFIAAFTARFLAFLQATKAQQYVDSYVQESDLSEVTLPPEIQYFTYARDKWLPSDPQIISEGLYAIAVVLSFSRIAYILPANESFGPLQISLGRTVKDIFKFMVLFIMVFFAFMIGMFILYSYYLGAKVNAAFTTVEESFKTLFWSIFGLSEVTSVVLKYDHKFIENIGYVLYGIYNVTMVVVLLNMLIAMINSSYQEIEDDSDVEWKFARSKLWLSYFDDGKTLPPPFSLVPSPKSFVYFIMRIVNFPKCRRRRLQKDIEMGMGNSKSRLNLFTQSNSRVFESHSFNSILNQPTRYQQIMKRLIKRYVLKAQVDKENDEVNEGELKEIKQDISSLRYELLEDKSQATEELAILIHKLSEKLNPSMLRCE
Sequence of NCX1 (P32418 36-973): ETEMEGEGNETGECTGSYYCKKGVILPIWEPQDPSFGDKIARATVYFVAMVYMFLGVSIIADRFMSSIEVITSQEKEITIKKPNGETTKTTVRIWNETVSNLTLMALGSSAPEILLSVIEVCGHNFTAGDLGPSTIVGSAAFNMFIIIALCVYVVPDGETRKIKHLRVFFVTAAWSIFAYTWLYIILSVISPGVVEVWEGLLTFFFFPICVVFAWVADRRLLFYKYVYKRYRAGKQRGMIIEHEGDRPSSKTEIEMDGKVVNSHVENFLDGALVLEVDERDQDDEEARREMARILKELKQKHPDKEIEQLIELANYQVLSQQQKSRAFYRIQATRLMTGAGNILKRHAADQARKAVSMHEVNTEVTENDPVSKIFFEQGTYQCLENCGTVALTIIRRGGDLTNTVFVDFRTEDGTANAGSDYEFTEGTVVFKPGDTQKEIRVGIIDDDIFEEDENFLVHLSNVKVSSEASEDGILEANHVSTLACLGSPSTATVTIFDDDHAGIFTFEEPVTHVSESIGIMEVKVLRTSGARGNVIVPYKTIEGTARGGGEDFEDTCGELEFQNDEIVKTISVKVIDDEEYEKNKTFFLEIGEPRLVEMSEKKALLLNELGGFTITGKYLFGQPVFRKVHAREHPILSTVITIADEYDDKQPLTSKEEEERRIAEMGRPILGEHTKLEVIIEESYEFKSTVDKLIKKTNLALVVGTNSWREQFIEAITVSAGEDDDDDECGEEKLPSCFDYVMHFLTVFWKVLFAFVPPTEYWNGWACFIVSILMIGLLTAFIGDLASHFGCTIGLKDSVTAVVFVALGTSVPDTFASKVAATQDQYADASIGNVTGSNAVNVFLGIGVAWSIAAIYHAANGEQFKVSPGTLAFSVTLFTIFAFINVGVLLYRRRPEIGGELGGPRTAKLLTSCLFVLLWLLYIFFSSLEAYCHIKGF
Sequence of TRPC6 (Q9Y210 whole entry, species assumed): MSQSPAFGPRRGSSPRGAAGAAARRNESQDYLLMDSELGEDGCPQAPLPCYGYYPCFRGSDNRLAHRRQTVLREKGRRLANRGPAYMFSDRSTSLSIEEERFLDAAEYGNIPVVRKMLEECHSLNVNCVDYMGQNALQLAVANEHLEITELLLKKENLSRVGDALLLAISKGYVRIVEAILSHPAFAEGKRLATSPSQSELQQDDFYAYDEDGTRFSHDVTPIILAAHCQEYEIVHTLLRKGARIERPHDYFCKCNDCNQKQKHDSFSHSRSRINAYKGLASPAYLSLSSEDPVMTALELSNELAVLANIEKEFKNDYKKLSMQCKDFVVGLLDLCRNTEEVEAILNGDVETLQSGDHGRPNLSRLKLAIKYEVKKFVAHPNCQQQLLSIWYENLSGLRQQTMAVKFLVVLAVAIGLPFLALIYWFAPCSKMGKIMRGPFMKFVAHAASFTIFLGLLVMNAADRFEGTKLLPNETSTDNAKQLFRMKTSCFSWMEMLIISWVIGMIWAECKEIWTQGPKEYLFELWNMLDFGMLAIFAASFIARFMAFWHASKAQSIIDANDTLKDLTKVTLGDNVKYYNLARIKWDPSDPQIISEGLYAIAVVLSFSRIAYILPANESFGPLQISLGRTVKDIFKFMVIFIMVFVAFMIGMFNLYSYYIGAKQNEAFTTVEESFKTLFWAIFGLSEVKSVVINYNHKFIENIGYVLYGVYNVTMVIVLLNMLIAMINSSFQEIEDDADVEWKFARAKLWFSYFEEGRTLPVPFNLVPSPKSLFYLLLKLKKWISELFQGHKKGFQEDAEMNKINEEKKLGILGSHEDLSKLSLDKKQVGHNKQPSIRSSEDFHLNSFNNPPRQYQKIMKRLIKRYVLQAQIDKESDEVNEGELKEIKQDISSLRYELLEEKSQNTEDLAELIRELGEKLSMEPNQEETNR
Sequence of STIM1 (Q13586 23-685, species assumed): as the sequence (Q13586 23-685 partner) above
Sequence of STIM1 together with Orai2 (Q96SN7 whole entry, the tested form may be a part): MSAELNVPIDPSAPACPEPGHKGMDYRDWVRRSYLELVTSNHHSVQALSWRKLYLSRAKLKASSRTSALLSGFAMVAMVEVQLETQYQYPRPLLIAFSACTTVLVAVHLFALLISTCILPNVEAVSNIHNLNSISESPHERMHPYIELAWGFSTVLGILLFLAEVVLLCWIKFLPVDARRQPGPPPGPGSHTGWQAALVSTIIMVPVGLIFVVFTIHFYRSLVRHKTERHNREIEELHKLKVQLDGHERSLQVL

The term Ki denotes the equilibrium dissociation constant of an inhibitor or competing ligand from its target. Low readings indicate a stronger hold on the target, high ones a looser hold on the target. The inhibition is the change of the read-out against control, counted positive when it falls. For the compound `OB(O)c1ccc(/N=N/c2ccccc2)cc1` [LOCI-1], the “Control of channel activity when infused into the cytosol via the patch pipette” value in [1] (0.5 mM in pipette solution) was “failed to do so”. The inhibition constant Ki came to 5.5 ± 0.26 µM in data set [1] (Ki, dose-inhibition analysis, HEK293 STIM1+Orai1, LOCI-1 n = 3, LOCI-2 n = 4); 15.5 ± 1.8 µM in data set [4]; 131 ± 24 µM in data set [14]. In addition, the “Restoration of inhibited current by 360 nm light” value in [1] (LOCI-1 10 μM, LOCI-2 10 μM, 2-APB 100 μM) is reported as “fully restored”. Further, in data set [2], the “Trans isomer content, dark-adapted” value was 94%. Moreover, the “Effect on SOCE” value in the data set on SOCE in HEK293 cells is reported as “inhibited”. Further, the “Current change on application” value on Orai3 [3] and at Orai1 [11] was “did not induce a notable current change” throughout. Also, in data set [5], the “Effect on O3N–O1C channel current” value is “small and inconsistent effect”. The “Effect on IP3-mediated Ca2+ release” value in the data set on InsP3R was “did not affect”. Besides, on Orai1 [6], the “Effect on SOCE mediated by Orai1” value was “strongly inhibits”. Also, on Orai1 P245L, the “Effect on Orai1 P245L current” value was “strongly inhibited”. The “Effect on sodium–calcium exchange activity” value on NCX1 was “did not inhibit”. Besides, the “Effect on TRPC3-mediated Ca2+ influx” value on TRPC3 is “did not affect”. In addition, the “Photofatigue on repeated illumination” value in [7] was “without significant photofatigue”. Moreover, the “Inhibition of NFAT transcription” value in data set [8] (16 h, in the dark) was “more than 80%”. Besides, the “NFAT transcription after 365 nm light” value in data set [8] (two pulses of 365 nm light) is recorded as “fully restore transcription to control levels”. At Orai1 V102A, the “Effect on Orai1 V102A current” value was “negligible effect”. Also, in data set [9], the “Effect on O1N–O3C channel current” value is reported as “strongly inhibited”. For the same compound, the “GFP-positive cancer cells in lung tissue” value was about 1.3% in data set [10] (cells treated with 200 μM and 365 nm illumination); about 0.65% in data set [10] (setting [16]). For the same compound, in [10] (setting [16]), the “Number of metastatic colonies vs DMSO” value is listed as “significantly fewer metastatic colonies”. Besides, the “Effect on TRPV1-mediated Ca2+ influx” value on TRPV1 is “did not affect”. In addition, the “TRPV1 activity in presence of cis or trans conformations” value on TRPV1 (HEK293 STIM DKO cells expressing TRPV1) is listed as “unchanged”. Besides, in [12] (100 μM alone, topical to eye), the “Eye wiping response, applied alone” value is listed as “neither LOCI-1 nor 365 nm light elicits an appreciable nocifensive behavior”. Moreover, the “Inhibitory effect on eye wiping after a pulse of 365 nm light” value in data set [12] (100 μM with 1 μM capsaicin, 365 nm 60 s) is listed as “fully reversed”. Besides, the “Eye wiping response, cotreatment with capsaicin” value in [12] (100 μM with 1 μM capsaicin, topical to eye, vs capsaicin alone) is listed as “significantly lower responses”. Further, the “Effect on SOCE mediated by Orai3” value on Orai3 [13] was “not”. Besides, the inhibition at 100 µM in [14] (read-out: Average inhibition of Orai3 activity) was about 35%. For the same compound, on TRPC6, the “Effect on TRPC6-mediated Ca2+ influx” value is on record as “did not affect”. Besides, the “Effect on clustering of STIM1 in puncta at ER–PM junctions” value at STIM1 is recorded as “did not affect”. Further, in the data set on SOCE in TG neurons, the “Effect on SOCE in TG neurons” value was “inhibited”. In addition, the “Effect on SOCE mediated by Orai2” value at Orai2 is on record as “strongly inhibits”.

As to `O=C(Nc1ccn(Cc2ccccc2Oc2ccccc2)n1)c1c(F)cccc1F` [GSK5503A], the “Sensitivity of Orai3 current” value in data set [15] is recorded as “sensitive”.

On to `O=C(Nc1ccn(Cc2ccc(O)cc2C(F)(F)F)n1)c1c(F)cccc1F` [GSK7975A], for which, in data set [15], the “Sensitivity of Orai3 current” value is “sensitive”.
